In test [1] the target is T1, G-protein coupled receptor Mth (Drosophila melanogaster, UniProt O97148).
T1 sequence (O97148 whole entry): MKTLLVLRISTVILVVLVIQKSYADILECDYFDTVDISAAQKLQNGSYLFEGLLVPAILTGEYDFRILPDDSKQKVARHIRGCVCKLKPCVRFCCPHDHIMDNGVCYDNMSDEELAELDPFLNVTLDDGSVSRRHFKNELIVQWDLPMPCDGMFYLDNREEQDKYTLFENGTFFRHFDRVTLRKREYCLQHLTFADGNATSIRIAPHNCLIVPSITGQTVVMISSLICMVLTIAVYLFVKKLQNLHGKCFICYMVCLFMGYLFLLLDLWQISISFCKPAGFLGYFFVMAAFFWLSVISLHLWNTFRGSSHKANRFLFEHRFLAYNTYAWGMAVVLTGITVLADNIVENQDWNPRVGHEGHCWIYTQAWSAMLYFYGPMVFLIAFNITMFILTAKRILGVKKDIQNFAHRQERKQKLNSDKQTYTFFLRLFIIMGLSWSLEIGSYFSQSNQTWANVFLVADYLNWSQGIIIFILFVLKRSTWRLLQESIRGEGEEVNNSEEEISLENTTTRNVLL
Nature of the test: Binding affinity to Drosophila melanogaster Mth ectodomain. The essentials: (§1)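 Mth ectodomain (His6-tagged, C-terminal biotinylation tag, expressed in baculovirus-infected High 5 cells, biotinylated with BirA) immobilized at ~500 RU. Peptide was injected at the indicated concentrations, 45 μl per injection. Sensorgrams were double-referenced against a negative control flow cell and averaged buffer blanks. Kinetic parameters came from a global fit to a 1:1 bimolecular interaction model.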

The subject of test [2] is Drosophila melanogaster. Nature of the test: Displacement of radiolabeled full-length R8-01 mRNA from Drosophila melanogaster Mth ectodomain at 10 uM. A digest of the protocol: (§2)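 35S-methionine-labelled RNA-peptide fusions were RNase-treated and bound to Mth ectodomain immobilized on NeutrAvidin-agarose (~1 mg Mth per ml matrix). For competition, unlabelled peptide at various concentrations was included in the binding buffer during the initial binding step.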

Test [3] has as its system Drosophila melanogaster. As to the kind of experiment: Displacement of radiolabeled 30-mer synthetic peptide mRNA from Drosophila melanogaster Mth ectodomain at 30 uM. A digest of the protocol:
as §2

Test [4] relates to Drosophila melanogaster. Nature of the test: Displacement of radiolabeled full-length R8-01 mRNA from Drosophila melanogaster Mth ectodomain up to 150 uM. A digest of the protocol:
as §2

Test [5] has as its system Drosophila melanogaster. As to the kind of experiment: Displacement of radiolabeled full-length R8-04 mRNA from Drosophila melanogaster Mth ectodomain at 10 uM. The essentials:
as §2

For test [6], the target named is T2, G-protein coupled receptor Mth (Drosophila melanogaster) (UniProt O97148).
T2 sequence (whole entry): T1 sequence (O97148 whole entry)
Nature of the test: Binding affinity to Drosophila melanogaster Mth ectodomain at 100 nM measured by SPR. The essentials: as §1

Test [7] concerns the target T2, G-protein coupled receptor Mth (Drosophila melanogaster). As to the kind of experiment: Binding affinity to Drosophila melanogaster Mth ectodomain at 300 nM measured by SPR. The essentials:
as §1
On the technique in general: Surface plasmon resonance follows binding to a sensor surface in real time, without labels.

The target is the same in test [8]. As to the kind of experiment: Binding affinity to Drosophila melanogaster Mth ectodomain at 900 nM measured by SPR. The essentials: as §1
Test [9] has the same target. As to the kind of experiment: Binding affinity to Drosophila melanogaster Mth ectodomain at 1500 nM measured by SPR. The essentials:
as §1

In test [10] the target is T1, G-protein coupled receptor Mth. Nature of the test: Inhibition of Drosophila melanogaster Mth […] transfected into human HEK cells assessed as inhibition of N-Stunted-induced Mth signaling. It counts as cell-based, HEK293. The essentials:
(§3)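 HEK 293 cells stably expressing Mth-B were plated on Matrigel and loaded with 4 μM Fluo-4 (45 min at room temperature, then 15 min at 37 °C) in HEPES pH 7.5 HBSS buffer with BSA and 2.5 mM probenecid. After baseline readings, antagonist was added, followed by agonist peptide. Calcium fluorescence (ex 494/em 520 nm) was read for ~5 min. Values were background-subtracted and fitted to sigmoidal curves.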

The subject of test [11] is Drosophila melanogaster. As to the kind of experiment: Increase in life span of Drosophila melanogaster GAL-4/UAS--[…] transgene insertion line 11.1 at 29 degC. The class given is functional.
The test system of test [12] is Drosophila melanogaster. As to the kind of experiment: Increase in life span of Drosophila melanogaster GAL-4/UAS--[…] transgene insertion line 41.2 at 29 degC. The class given is functional.
Test [13] deals with Drosophila melanogaster. As to the kind of experiment: Increase in mean life span of Drosophila melanogaster GAL-4/UAS--[…] transgene insertion line 41.6 at 25 degC. The class given is functional. The essentials:
(§4)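 da-GAL4-driven UAS–R8-12 insertion line 41.6 male adults were maintained at 25 °C and followed by survival curves. Mean and maximal adult lifespans are the average of two independent trials, with about 90 to 120 flies per curve.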

Test [14] deals with Drosophila melanogaster. As to the kind of experiment: Increase in maximal life span of Drosophila melanogaster GAL-4/UAS--[…] transgene insertion line 41.6 at 25 degC. It counts as functional. A digest of the protocol:
as §4

The nature of test [15]: Binding affinity to G-protein coupled receptor MthW12S mutant of Drosophila melanogaster 300 nM by fluorescence microscopy. The essentials:
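Intrinsic Trp fluorescence with excitation at 295 nm. 300 nM peptide was titrated with Trp-less Mth W120S ectodomain, emission read at 345 nm, in 10 mM KH2PO4 pH 7.2, 150 mM NaCl. Complexes were mixed for 5 min in a stirred cell before reading. KD came from the titration.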

The test system of test [16] is Drosophila melanogaster. As to the kind of experiment: Increase in mean life span of Drosophila melanogaster GAL4/UAS--[…] transgene insertion line 41.6 at 29 degC. It counts as functional.
The test system of test [17] is Drosophila melanogaster. As to the kind of experiment: Increase in maximal life span of Drosophila melanogaster GAL4/UAS--[…] transgene insertion line 41.6 at 29 degC. It counts as functional.
Test [18] concerns the target T2, G-protein coupled receptor Mth (Drosophila melanogaster). As to the kind of experiment: Inhibition of Drosophila melanogaster Mth […] transfected into human HEK cells assessed as inhibition of N-Stunted-induced Mth signaling up to 10 uM. To be noted: HEK293. It counts as cell-based. A digest of the protocol: as §3
For test [19] the target is unchanged. As to the kind of experiment: Binding affinity to Drosophila melanogaster full-length Mth-GFP transfected into CHO cells at 150 nM by fluorescence microscopy.
Test [20] shares this target. As to the kind of experiment: Binding affinity to Drosophila melanogaster Mth ectodomain transfected in CHO cells up to 5 uM by SPR.

Activity calls are given as the source filed them. The rule behind the calls is not given here.

What is called Kd is the equilibrium constant for the complex coming apart. A higher Kd goes with a looser complex. Broadly, the IC50 is the point on the concentration scale where inhibition reaches its midpoint.

The compound H-GDDMYRIREFLANYRPIWVMRSNLAQL-OH came in with a Kd in [1] of less than 30 nM.
As for H-NVSWGSFPSSWLQRYYLAKRREADVTL-OH, the results for the Activity in the test with Drosophila melanogaster [2] and in the test on Drosophila melanogaster [3] were 96% and 79%, respectively. Also, in the test on Drosophila melanogaster [4], the outcome was inactive. In [1], this compound yielded a Kd of 31 nM.
Compound H-VRIGYTSKPGGMNPGNSYTMSIIRMLI-OH registered an Activity with Drosophila melanogaster [5] of 94%. The same compound gave a Kd in [1] of 326 nM. Also, the outcome in test [6], in test [7], in [8] and in test [9] was Active.
Consider H-RLVWIVRSRHFGPRLRMALLGSDRKMW-OH, for which the concentration for half-maximal inhibition (IC50) in test [10] is 45 nM. Besides, the Kd in test [1] stood at 18 nM; in test [15] it was 15 nM. For the same compound, the Activity with Drosophila melanogaster [11] is reported as 40%; in the test with Drosophila melanogaster [12] it was 31%; in the test with Drosophila melanogaster [13] it was 49%; with Drosophila melanogaster [14], 36%; with Drosophila melanogaster [16], 38%; in the test on Drosophila melanogaster [17], 26%. Further, the inhibition entry in test [18] was “inactive”. For the same compound, the outcome in [19] was Active.
Consider H-MAPRAVWIQAAIQAMFRLA-OH, for which, in test [20], the outcome was inactive.
Turning to H-MAPRAVAIQRAIQAMFRLAGY-OH, in test [20], the result was inactive.
As for `CC[C@H](C)[C@H](NC(=O)[C@H](C)NC(=O)[C@H](CCCNC(=N)N)NC(=O)[C@H](CCC(N)=O)NC(=O)[C@@H](NC(=O)[C@H](Cc1c[nH]c2ccccc12)NC(=O)[C@@H](NC(=O)[C@H](C)NC(=O)[C@H](CCCNC(=N)N)NC(=O)[C@@H]1CCCN1C(=O)[C@@H](C)N)C(C)C)[C@@H](C)CC)C(=O)N[C@@H](CCC(N)=O)C(=O)N[C@@H](C)C(=O)N[C@@H](CCSC)C(=O)N[C@@H](Cc1ccccc1)C(=O)N[C@@H](CCCNC(=N)N)C(=O)N[C@@H](CC(C)C)C(=O)N[C@@H](C)C(=O)N[C@@H](CO)C(=O)N[C@@H](CCCNC(=N)N)C(=O)N[C@@H](CCC(N)=O)C(=O)N[C@@H](CCC(=O)O)C(=O)N[C@@H](CO)C(=O)N[C@@H](CCCCN)C(=O)N[C@@H](C)C(=O)N[C@@H](Cc1ccccc1)C(=O)N[C@@H](CC(N)=O)C(=O)O`, in test [18], the inhibition entry is “inactive”.
Take `CC[C@H](C)[C@H](NC(=O)[C@H](C)NC(=O)[C@H](CCCNC(=N)N)NC(=O)[C@H](CCC(N)=O)NC(=O)[C@@H](NC(=O)[C@H](Cc1c[nH]c2ccccc12)NC(=O)[C@@H](NC(=O)[C@H](C)NC(=O)[C@H](CCCNC(=N)N)NC(=O)[C@@H]1CCCN1C(=O)[C@H](C)N)C(C)C)[C@@H](C)CC)C(=O)N[C@@H](CCC(N)=O)C(=O)N[C@@H](C)C(=O)N[C@@H](CCSC)C(=O)N[C@@H](Cc1ccccc1)C(=O)N[C@@H](CCCNC(=N)N)C(=O)N[C@@H](CC(C)C)C(=O)N[C@@H](C)C(=O)N[C@@H](CO)C(=O)N[C@@H](CCCNC(=N)N)C(=O)N[C@@H](CCC(N)=O)C(=O)N[C@@H](CCC(=O)O)C(=O)N[C@@H](CO)C(=O)N[C@@H](CCCCN)C(=O)N[C@@H](C)C(=O)N[C@@H](Cc1ccccc1)C(=O)N[C@@H](CC(N)=O)C(=O)O`: in [10], the 50% inhibitory concentration (IC50) came to 115 nM. In [1], this compound came in with an equilibrium dissociation constant (Kd) of 18 nM.
Take H-RYVWYLRTKHRRSLRLRSACARGSSA-OH: the Kd in [1] was less than 30 nM.

The values above are taken from ChEMBL document CHEMBL1221201, “Extension of Drosophila melanogaster life span with a GPCR peptide inhibitor” (Nat Chem Biol, 2007).
